Bioassay records deposited in PubChem BioAssay by several laboratories.
Efflux pump inh – blocks antifungal efflux pumps in multiplex yeast assay; S. cerevisiae Candida pump triplex, Nile Red efflux; inhibition, % at 10 µM; 330,000 tested, 0.44% active; AID 485275;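 active means plate passing quality check with inhibition over a set limit, or well fluorescence over plate mean plus 4 SD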;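 further: Nile Red retained in pooled yeast measured as flow cytometry median fluorescence; higher means more Nile Red kept so more efflux inhibition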
HDAC3 inh – blocks human histone deacetylase 3; O15379; recombinant HDAC3, fluorogenic peptide/trypsin coupled, fluorescence; inhibition, % at 8.3 µM; 320,000 tested, 0.15% active; AID 2718; in the data active means inhibition above about 26%, passing the limit was not always enough; inconclusive means no clear call, values can overlap the other calls
Target sequence (O15379 whole entry, looked up): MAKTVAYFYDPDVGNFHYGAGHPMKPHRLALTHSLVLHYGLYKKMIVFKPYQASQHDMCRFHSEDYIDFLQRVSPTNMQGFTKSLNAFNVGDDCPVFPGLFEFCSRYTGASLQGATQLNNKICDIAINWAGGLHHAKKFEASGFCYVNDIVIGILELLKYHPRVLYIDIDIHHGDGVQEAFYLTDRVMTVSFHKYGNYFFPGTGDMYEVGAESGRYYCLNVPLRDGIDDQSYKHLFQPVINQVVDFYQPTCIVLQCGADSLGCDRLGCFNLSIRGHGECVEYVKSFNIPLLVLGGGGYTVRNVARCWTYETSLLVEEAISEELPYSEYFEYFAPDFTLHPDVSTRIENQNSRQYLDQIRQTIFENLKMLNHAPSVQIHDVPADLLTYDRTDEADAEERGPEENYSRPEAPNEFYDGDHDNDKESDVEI
IDE act – activators of human insulin-degrading enzyme in cells. P14735. HEK cells, FAbeta-B cleavage, fluorescence polarization; 0% vehicle, 100% cell-free pure enzyme wells. activation, % at 5.96 µM. 340,000 tested, 0.073% active;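 active means activation above the mean of all tested compounds plus 3 SD, set per screening campaign, cut at about 17% in these data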
IDE inh – cellular human IDE inhibition. HEK cells, FAbetaB cleavage, fluorescence polarization. inhibition, % at 5.59 µM. 320,000 tested, 0.41% active. AID 434962;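 active means percent inhibition above the average of all tested compounds plus 3 SD, set per screening campaign, cut at about 16% in these data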;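 further: IDE supplied by intact live HEK cells; FP after avidin binding of uncleaved biotin substrate so inhibition keeps polarization high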
TbMetRS inhib – Trypanosoma brucei MetRS inhibition. 360,000 tested, 0.4% active. inhibition, % at 11.9 µM. AID 624268. purified T. brucei MetRS, ATP depletion, Kinase-Glo luminescence;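 active means inhibition above a per-plate cutoff of the control wells' mean inhibition plus 3 SD, cut at about 5.5% in these data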
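Test system – parasite MetRS enzyme · Reagent – substrates ATP, L-methionine and bulk Escherichia coli tRNA · Doses – 11.9 µM compound single dose, 0.9% DMSO · Times – 15 min enzyme-compound preincubation, 2 h reaction, 10 min detection, 25 °C · Signal – Kinase-Glo luminescence, ATP depletion format · Controls – DMSO-only wells as low control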
CR mimetic SO – lowers age-related superoxide in aged yeast cells. 330,000 tested, 0.18% active. AID 2690. S. cerevisiae aged cells, superoxide DHE fluorescence; active compounds read low. superoxide response (% of plate mean), % at 10 µM;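 active means superoxide response under a set limit, about three screen SD below normal, cut at about 65% in these data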;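 further: yeast aged for seven days with compound at 30 °C before DHE staining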
Large screens that a line does not name were inactive. Rows were chosen to be rich in hits. Some 1.4% of all compounds tested hit in one or more screens of this group.

CCN(c1ccc(OC)cc1)S(=O)(=O)c1nnc(NC(=O)c2ccccc2Cl)s1	none
COc1ccc(NC2CC(=O)N(c3cccc([N+](=O)[O-])c3)C2=O)cc1 (stereo unspecified)	none
CC(=O)Nc1ccc(C(=O)CSc2nc3ccccc3n2CC(=O)N2CCCC2)cc1	HDAC3 inh 67
C=CC[C@H](CC(=O)N(CCO)Cc1ccccc1)C(=O)NC[C@H](OC(=O)[C@@H](CC=C)Cc1ccc(F)cc1)c1ccccc1	HDAC3 inh 28
COC(=O)C1=CN(c2ccc(Oc3ccccc3)cc2)C(N)=C(C#N)C1c1ccccc1 (stereo unspecified)	none (no result: Efflux pump inh, HDAC3 inh, IDE act, IDE inh, CR mimetic SO)
C=CCC[C@H](Cc1ccc(F)cc1)C(=O)OC[C@H](Cc1c[nH]c2ccccc12)NC(=O)[C@H](CC=C)CC(=O)N(CCO)Cc1ccccc1	HDAC3 inh 47
CCC1(C)N=C(N)Nc2nc3cc(C)c(C)cc3n21 (stereo unspecified)	CR mimetic SO 64 (no result: HDAC3 inh)
COc1cc(OC)c(N(C)C(=O)c2cn(C)c(=O)c3cc(OC)c(OC)cc23)cc1Cl	HDAC3 inh 54
C#CCOCCOCCOCCNc1nc(N2CCN(C(=O)CCCCCCCCCCNC(=O)[C@H]([C@@H](C)CC)n3cc(CCCCN=C(N)N)nn3)CC2)nc(N2CCN(C(=O)CCCCCCCCCCNC(=O)[C@H](CCCCN)n3cc(C)nn3)CC2)n1	none (no result: IDE act, TbMetRS inhib)
CC(=O)Oc1ccc(NC(=O)Cc2ccccc2)cc1	none
CC1=C(C(=O)OC(C)C)C(c2cccs2)C(C(=O)OC(C)C)=C(C)N1	HDAC3 inh 29
Cc1nnc2c3ccccc3c(-c3ccc(O)cc3)nn12	none
CNc1ccc(-c2cccc(CO)c2)cn1	none (no result: Efflux pump inh, HDAC3 inh, IDE act, IDE inh, CR mimetic SO)
O=S(=O)(c1cccs1)N1CN(Cc2ccco2)c2nc3ccccc3nc21	Efflux pump inh 0.7
C=CCC[C@H](Cc1ccc(F)cc1)C(=O)OC[C@@H]1CCCN1C(=O)[C@@H](CC=C)CC(=O)NCCO	none
CC(=O)c1ccc(N2CCN(C(=O)/C=C/c3ccc(S(=O)(=O)N4CCOCC4)cc3)CC2)cc1	none
CC1=CC(=NOS(=O)(=O)c2ccc(C)cc2)CC(C)(C)C1	none (no result: Efflux pump inh, HDAC3 inh, IDE act, IDE inh, CR mimetic SO)
O=C(CN1C2=NCCN2c2ccccc21)c1ccc(Br)cc1	TbMetRS inhib 5.9
Cc1ccc(NC(=O)c2cc3ccccc3oc2=N)cc1	none (no result: HDAC3 inh)
COc1ccc(C(=O)N/N=C\c2coc3ccc(Cl)cc3c2=O)cc1	none (no result: HDAC3 inh)
Cc1ccc(CN2CCN(CC(=O)N=Nc3c(O)[nH]c4ccccc34)CC2)cc1	none
C=CCC[C@@H](Cc1ccc(F)cc1)C(=O)OC[C@@H](NC(=O)[C@@H](CC=C)CC(=O)N(CCO)Cc1ccccc1)c1ccccc1	HDAC3 inh 38
CCCCCCSc1cc(-c2nc3cnccn3c2NCc2ccccc2)ccc1OC	Efflux pump inh 0.8
CCN1CCN(C(=O)C2c3cc(OC)c(OC)cc3C(=O)N(C)C2c2ccc(SC)cc2)CC1 (stereo unspecified)	HDAC3 inh 28
COc1ccc(C(=O)N/N=C\c2coc3ccccc3c2=O)cc1	HDAC3 inh 89
O=C(NCc1nc2ccccc2[nH]1)C1=C[C@@H](c2ccccc2)C[C@@H](OCCCCO)O1	TbMetRS inhib 70
O=C(O)c1ccc(N=Nc2c(O)ccc3ncccc23)cc1	IDE act 39
O=C(O)c1ccc(CNCc2c(Cl)cccc2Cl)cc1	none
O=C(CN1CCN(c2ccccn2)CC1)Nc1ccc(Oc2ccccc2)cc1	none
COc1ccc(OC)c2sc(N3CCc4ccccc4C3)nc12	none
Cc1ccc2[nH]c3c(NCc4ccccc4)ncnc3c2c1	none (no result: IDE act, IDE inh, TbMetRS inhib)
CC(C)Cc1nc(C(N)=O)c2[nH]c(=O)n(-c3ccc(F)cc3)c2n1	none
CC(C)(C)OC(=O)NCCCCCc1cn([C@@H](CO)C(=O)NCCCCCCCCCCC(=O)N2CCN(C(=O)OC(C)(C)C)CC2)nn1	HDAC3 inh 31
C=CCC[C@H](Cc1ccc(F)cc1)C(=O)OC[C@H](Cc1c[nH]c2ccccc12)NC(=O)[C@@H](CC=C)CC(=O)NCCO	HDAC3 inh 31
Cc1nnc2n(c1=O)N=C(c1ccc(Cl)cc1)CS2	HDAC3 inh 59
CCCOc1ccc(C(=O)Nc2ccc(S(=O)(=O)Nc3cc(C)nc(C)n3)cc2)cc1	CR mimetic SO 62
CC(C)=CCCC1(C)C=Cc2c(c(C)cc3c2[nH]c2cc(O)ccc23)O1 (stereo unspecified)	IDE act 24
O=C(N/N=C/c1ccccc1[N+](=O)[O-])c1ccc2nc[nH]c2c1	HDAC3 inh 96
COc1ccc2c3c(cccc13)C(=O)N(O)C2=O	none
CCN(CC)c1ccc2c(C)c(Cl)c(=O)oc2c1	none
C[C@H]1C=C(C(=O)NCc2nc3ccccc3[nH]2)O[C@@H](OCc2ccc(CO)cc2)C1	TbMetRS inhib 24
COc1cc2c(cc1OC)C(Nc1ccccc1)=NC(C)(C)C2	none (no result: HDAC3 inh)
COc1ccc(/C=c2\sc3nc(=O)c(C)nn3c2=O)c(OC)c1	none
Cc1sc(-c2ccccn2)nc1OC(=O)c1ccc(F)cc1F	none
Cn1ccnc1SCC(=O)c1ccc(C#N)cc1	HDAC3 inh 36
